Source: ChEMBL document CHEMBL4699414, “Hit-to-lead optimization of novel benzimidazole phenylacetamides as broad spectrum trypanosomacides” (RSC Med Chem, 2020)

Tests used:
[1] = system: Trypanosoma brucei brucei; test: Antitrypanosomal activity against Trypanosoma brucei brucei Lister 427 assessed as parasite growth inhibition measured after 48 hrs by alamar blue assay; settings: Lister 427, 48 h
[2] = Lipophilicity, logP of the compound; assay type: physicochemical; settings: octanol/water
[3] = Cytotoxicity against human HepG2 cells assessed as reduction in cell viability measured after 48 hrs by CellTiter-Glo assay; assay type: cell-based
How it was run: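 HepG2 human hepatoma cells from GSK Biological Reagents and Assay Development (Stevenage, UK); viability read-out per earlier method.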

[4] = Cytotoxicity against rat H9c2 cells assessed as reduction in cell viability; assay type: cell-based
HEK293 = test: Cytotoxicity against human HEK293 cells assessed as reduction in cell viability measured after 48 hrs by resazurin assay relative to control; assay type: cell-based; settings: hek293, 48 h
How it was run: (§1)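 HEK293 cells from ATCC; Alamar Blue viability read-out run per earlier method.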

Trypanosoma cruzi [5] = test: Antitrypanosomal activity against Trypanosoma cruzi infected in rat H9c2 infected with trypomastigotes from parasite-infected monkey LLC-MK2 cells measured after 72 hrs by DRAQ5 DNA dye based microscopic imaging analysis; assay type: functional, organism-based; settings: H9c2, 72 h
[6] = Selectivity index, ratio of CC50 for rat H9c2 cells assessed as reduction in cell viability to IC50 for Trypanosoma cruzi infected in rat H9c2 infected with trypomastigotes from parasite-infected monkey LLC-MK2 cells measured after 72 hrs by DRAQ5 DNA dye based microscopic imaging analysis; assay type: toxicity; settings: read-out: Ratio CC50/IC50
Trypanosoma cruzi [7] = test: (§2) Antitrypanosomal activity against recombinant Trypanosoma cruzi intracellular amastigotes expressing beta-galactosidase infected in mouse NIH/3T3 cells assessed as parasite growth inhibition incubated for 4 days by resorufin-beta-D-galactopiranoside substrate based fluorescence assay; assay type: functional, organism-based; settings: NIH3T3, 96 h
[8] = Cytotoxicity against human HEK293 cells assessed as reduction in cell viability measured after 48 hrs by resazurin assay; assay type: cell-based
How it was run: as §1

[9] = Selectivity index, ratio of CC50 for human HEK293 cells assessed as reduction in cell viability measured after 48 hrs by resazurin assay to IC50 for Trypanosoma brucei brucei Lister 427 […] assessed as parasite growth inhibition measured after 48 hrs by alamar blue assay; assay type: toxicity, cell-based; settings: read-out: Ratio CC50/IC50
[10] = as §2, with “Selectivity index, ratio of CC50 for mouse NIH/3T3 cells to IC50 for” for “Antitrypanosomal activity against”; assay type: toxicity, cell-based; settings: time 4 day, read-out: Ratio CC50/IC50

Structure (SMILES) | IC50 [1] [µM] | logP [2] | CC50 at 48 h [3] [µM] | CC50 [4] [µM] | Activity (HEK293) [µM] | IC50 (Trypanosoma cruzi [5]) [nM] | selectivity ratio at 72 h [6] | IC50 (Trypanosoma cruzi [7]) [nM] | CC50 at 48 h [8] [µM] | selectivity ratio at 48 h [9] | selectivity ratio at 96 h [10]
CCCn1c(NC(=O)Cc2ccc(Cl)cc2)nc2c(Br)cccc21 | 19 | 5.5 | > 50 | > 50 | 54 | 10000 | – | – | – | – | –
CCCn1c(NC(=O)Cc2ccc(Cl)cc2)nc2cc(Cl)ccc21 | 4.4 | 5.3 | > 50 | 7.94 | 84 | 500 | – | – | – | – | –
CCCn1c(NC(=O)Cc2ccc(Cl)cc2)nc2ccccc21 | – | 4.7 | > 50 | > 50 | – | – | 40 | 630 | > 83 | 50 | 79
CCCn1c(NC(=O)Cc2cccc(C)c2)nc2ccccc21 | 3.6 | 4.6 | > 50 | > 50 | – | 2000 | – | – | 15 | – | –
